The MIC90 is the lowest concentration that inhibits either 90% of growth or 90% of the strains tested, depending on the study. A high value points to weaker potency.

≈ marks a conversion by molar mass, not a printed value.

The subject of the assay is Mycobacterium tuberculosis. Kind of assay: Antitubercular activity against Mycobacterium tuberculosis H37Rv measured on day 7 post dose by microplate alamar blue assay. Type of assay: functional. The conditions noted are these: 168 h. In outline: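 MABA against H37Rv in 7H12 medium, two-fold dilutions, final 0.05–5 or 0.004–1 µg/mL (DMSO stocks 5 or 2 mg/mL). Inoculum 2×10⁵ cfu/mL, 37 °C. On day 7, Tween 80 and Alamar Blue added; fluorescence (ex 530/em 590) read after 16–24 h. MIC = interpolated lowest concentration giving ≥90% fluorescence reduction versus bacteria-only controls. INH and RIF as controls.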
For orientation: Resazurin is reduced to fluorescent resorufin, in cell work by metabolically active cells.
Compound `NNC(=O)c1ccncc1` [ISONIAZID] displayed an MIC90 of 0.1 µg/mL (≈ 0.729 µM).
The same measure for `CCc1nn2ccc(Cl)cc2c1C(=O)NCc1ccc(-c2ccc(OC(F)(F)F)cc2)nc1`: 0.2 µg/mL (≈ 0.421 µM); for `CO[C@H]1/C=C/O[C@@]2(C)Oc3c(C)c(O)c4c(O)c(c(/C=N/N5CCN(C)CC5)c(O)c4c3C2=O)NC(=O)/C(C)=C\C=C\[C@H](C)[C@H](O)[C@@H](C)[C@@H](O)[C@@H](C)[C@H](OC(C)=O)[C@@H]1C` [RIFAMPIN]: 0.003 µg/mL (≈ 0.00365 µM); for `Cc1ccn2nc(C)c(C(=O)NCc3ccc(N4CCC(Oc5ccc(OC(F)(F)F)cc5)CC4)cc3)c2c1`: 0.006 µg/mL (≈ 0.0111 µM).
In turn, `CCc1nn2ccc(Cl)cc2c1C(=O)NCC1CCN(CC23CC4CC(CC(C4)C2)C3)CC1` gave an MIC90 of more than 1 µg/mL.
For `Cc1ccn2nc(C)c(C(=O)NCc3ccc(OC(F)(F)F)cc3)c2c1`, the MIC90 was determined as 0.91 µg/mL (≈ 2.5 µM).
The compound `CCc1nn2ccc(Cl)cc2c1C(=O)NC/C=C(\C)CCC=C(C)C` displayed an MIC90 of 0.17 µg/mL (≈ 0.472 µM).

The values above are taken from ChEMBL document CHEMBL4041463, “Pyrazolo[1,5-a]pyridine-3-carboxamide hybrids: Design, synthesis and evaluation of anti-tubercular activity” (Eur J Med Chem, 2017).
